# Experimental data published in ChEMBL document CHEMBL1153179, “Optimization of orally bioavailable alkyl amine renin inhibitors” (Bioorg Med Chem Lett, 2010).
# pIC50: −log10 of the molar value. Calls of active or inactive are those of the source. The rule behind the calls is not given here.
# Key:
# Renin [1] = molecular target: T1, Renin (Homo sapiens, UniProt P00797); test: Inhibition of trypsin-activated human recombinant renin
# T1 sequence (P00797 whole entry): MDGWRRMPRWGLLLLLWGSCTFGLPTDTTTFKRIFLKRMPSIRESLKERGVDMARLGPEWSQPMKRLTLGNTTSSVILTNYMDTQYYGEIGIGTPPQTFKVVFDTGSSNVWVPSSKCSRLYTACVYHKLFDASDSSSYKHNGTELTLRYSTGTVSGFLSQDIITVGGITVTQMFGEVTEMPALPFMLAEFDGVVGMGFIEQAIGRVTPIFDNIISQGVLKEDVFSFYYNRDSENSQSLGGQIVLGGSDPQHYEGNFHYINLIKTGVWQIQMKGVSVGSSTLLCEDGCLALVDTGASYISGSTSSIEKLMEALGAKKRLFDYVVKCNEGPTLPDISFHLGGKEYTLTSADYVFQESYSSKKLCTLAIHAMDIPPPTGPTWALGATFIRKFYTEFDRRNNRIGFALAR
# [2] = (§1) AUC (0 to t) in rat at 10 mg/kg, po; type: ADME, organism-based, Plasma; parameters: dose 10 mg/kg, route oral; settings: plasma
# [3] = Half life in rat at 10 mg/kg, po; type: ADME, organism-based; parameters: dose 10 mg/kg, route oral; settings: in vivo
# Renin [4] = molecular target: T1, Renin; test: Inhibition of human recombinant renin assessed as decrease in plasma renin activity by competitive radioimmunoassay in presence of human plasma
# [5] = Cmax in rat at 10 mg/kg, po; type: ADME, organism-based; parameters: dose 10 mg/kg, route oral; settings: in vivo
# [6] = Volume of distribution at steady state in rat at 10 mg/kg, po or 2 mg/kg, iv; type: ADME, organism-based; settings: in vivo, read-out: Vdss
# [7] = (§2) Oral bioavailability in rat at 10 mg/kg; type: ADME, organism-based; settings: in vivo
# [8] = Clearance in rat at 2 mg/kg, iv; type: ADME, organism-based; parameters: dose 2 mg/kg, route intravenous; settings: in vivo
# [9] = Tmax in rat at 10 mg/kg, po; type: ADME, organism-based; parameters: dose 10 mg/kg, route oral; settings: in vivo
# Rattus norvegicus [10] = test: as §1; type: ADME, organism-based, Plasma; parameters: dose 10 mg/kg, route oral; settings: in vivo
# Rattus norvegicus [11] = test: as §2; type: ADME, organism-based; settings: in vivo
# [12] = Oral bioavailability in cynomolgus monkey at 2 mg/kg; type: ADME, organism-based, Macaca fascicularis; settings: in vivo
# [13] = Volume of distribution at steady state in cynomolgus monkey at 1 mg/kg, iv or 2 mg/kg, po; type: ADME, organism-based, Macaca fascicularis; settings: in vivo, read-out: VDss
# [14] = Clearance in cynomolgus monkey at 1 mg/kg, iv; type: ADME, organism-based, Macaca fascicularis; parameters: dose 1 mg/kg, route intravenous; settings: in vivo
# [15] = Tmax in cynomolgus monkey at 2 mg/kg, po; type: ADME, organism-based, Macaca fascicularis; parameters: dose 2 mg/kg, route oral; settings: in vivo
# [16] = Cmax in cynomolgus monkey at 2 mg/kg, po; type: ADME, organism-based, Macaca fascicularis; parameters: dose 2 mg/kg, route oral; settings: in vivo
# [17] = AUC (0 to 32 hrs) in cynomolgus monkey at 2 mg/kg, po; type: ADME, organism-based, Macaca fascicularis; parameters: time < 32 hr, dose 2 mg/kg, route oral; settings: plasma
# [18] = Half life in cynomolgus monkey at 2 mg/kg, po; type: ADME, organism-based, Macaca fascicularis; parameters: dose 2 mg/kg, route oral; settings: in vivo
# Rattus norvegicus [19] = test: Reduction in mean blood pressure in double transgenic rat model of hypertension at 10 mg/kg, po after 24 hrs; type: functional, organism-based; parameters: dose 10 mg/kg
# In short: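 Double transgenic rats expressing human renin and human angiotensinogen (dTGR) given a single 10 mg/kg oral dose; mean arterial pressure followed over 24 h against vehicle-treated animals, with statistical significance assessed.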
# [20] = AUC (0 to t) in cynomolgus monkey at 2 mg/kg, po; type: ADME, organism-based, Macaca fascicularis; parameters: dose 2 mg/kg, route oral; settings: plasma
Structure (SMILES),pIC50 (Renin [1]),AUC(0-t) [2],half-life [3],pIC50 (Renin [4]),also measured
CCCC(=O)NCCC[C@@](O)(c1cccc(Cl)c1)[C@@H]1CCCN(C(=O)N[C@H](CNC)CC2CCCCC2)C1,7.24,–,–,–,–
CCOCCCO[C@@H](c1ccccc1)[C@@H]1CCCN(C(=O)N[C@H](CNC)CC2CCCCC2)C1,–,832 ng·h/mL,5.9 h,–,–
CNC[C@H](CC1CCCCC1)NC(=O)N1CCC[C@@H]([C@@H](OCCNC(=O)OC)c2cc(F)ccc2F)C1,9.21,–,–,8.57,–
CNC[C@H](CC1CCCCC1)NC(=O)N1CCC[C@@H]([C@@](O)(CCCNC(=O)C2CC2)c2cccc(Cl)c2)C1,7.77,–,–,7.10,–
CNC[C@H](CC1CCCCC1)NC(=O)N1CCC[C@@H]([C@@H](OCCNC(=O)OC)c2cccc(F)c2)C1,9.23,380 ng·h/mL,12.7 h,8.74,Cmax [5]: 123 ng/mL; Vd [6]: 61 L/kg; bioavailability [7]: 22.1%; clearance [8]: 58 mL/min/kg; Tmax [9]: 2 h
CNC[C@H](CC1CCCCC1)NC(=O)N1CCC[C@@H]([C@@](O)(CCCNS(N)(=O)=O)c2cccc(Cl)c2)C1,7.34,–,–,6.53,–
CCNC[C@H](CC1CCCCC1)NC(=O)N1CCC[C@@H]([C@@H](OCCNC(=O)OC)c2cccc(F)c2)C1,8.68,–,–,7.74,–
CCNC[C@H](CC1CCCCC1)NC(=O)N1CCC[C@@H]([C@@H](OCCNC(=O)OC)c2cccc(Cl)c2)C1,9.06,–,–,8.11,–
CNC[C@H](CC1CCCCC1)NC(=O)N1CCC[C@@H]([C@@H](OCCNC(=O)OC)c2cc(F)cc(Cl)c2)C1,9.28,–,7.2 h,8.82,Cmax [5]: 54 ng/mL; AUC (Rattus norvegicus [10]): 166 ng·h/mL; Vd [6]: 38 L/kg; F (Rattus norvegicus [11]): 13.1%; Tmax [9]: 4 h
CNC[C@H](CC1CCCCC1)NC(=O)N1CCC[C@@H]([C@@](O)(CCCCOC)c2cccc(Cl)c2)C1,–,472 ng·h/mL,–,–,bioavailability [12]: 16%; Vd [13]: 6.1 L/kg; clearance [14]: 5.2 mL/min/kg; Tmax [15]: 2.7 h; Cmax [16]: 116 ng/mL; AUC(0-t) at 32 h [17]: 615 ng·h/mL; half-life [18]: 15 h
CNC[C@H](CC1CCCCC1)NC(=O)N1CCC[C@@H]([C@@](O)(CCCNC(=O)OC)c2cccc(Cl)c2)C1,9.74,10 ng·h/mL,1.8 h,8.43,Cmax [5]: 5 ng/mL; Vd [6]: 29 L/kg; bioavailability [7]: 0.3%; clearance [8]: 34 mL/min/kg; Tmax [9]: 0.9 h
CNC[C@H](CC1CCCCC1)NC(=O)N1CCC[C@@H]([C@@](O)(CCCNC(N)=O)c2cccc(Cl)c2)C1,7.51,–,–,6.70,–
COCCCOc1cc(C[C@@H](C[C@H](N)[C@@H](O)C[C@H](C(=O)NCC(C)(C)C(N)=O)C(C)C)C(C)C)ccc1OC,–,21 ng·h/mL,13.5 h,–,bioavailability [12]: 1.4%; clearance [14]: 2.5 mL/min/kg; Tmax [15]: 1.3 h; Activity (Rattus norvegicus [19]): Active; Cmax [16]: 29.5 ng/mL; AUC(0-t) [20]: 154 ng·h/mL; half-life [18]: 9.8 h
COC(=O)NCCO[C@@H](c1cccc(F)c1)[C@@H]1CCCN(C(=O)N[C@H](CN)CC2CCCCC2)C1,9.24,–,–,8.48,–
CNC[C@H](CC1CCCCC1)NC(=O)N1CCC[C@@H]([C@@](O)(CCCNS(C)(=O)=O)c2cccc(Cl)c2)C1,6.75,–,–,–,–
